# Rows were chosen to be rich in hits. Some 3.5% of all compounds tested hit in one or more screens of this group.
# MrgX1 PAM: human MrgX1 positive allosteric modulation, primary screen; Q96LB2; MrgX1-HEK293, Fluo-4 calcium flux, FDSS; stronger effect = higher value; actives 0.63% (n = 310,000); B-score at 10 µM;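 active = plate-corrected calcium response at least 3 library SD above typical, normal starting fluorescence, not activating the receptor alone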;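 note: compound read alongside a low EC10 to EC30 dose of BAM8-22 agonist; peak minus trough fluorescence over baseline measured at the second addition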
# Target sequence (Q96LB2 whole entry, looked up): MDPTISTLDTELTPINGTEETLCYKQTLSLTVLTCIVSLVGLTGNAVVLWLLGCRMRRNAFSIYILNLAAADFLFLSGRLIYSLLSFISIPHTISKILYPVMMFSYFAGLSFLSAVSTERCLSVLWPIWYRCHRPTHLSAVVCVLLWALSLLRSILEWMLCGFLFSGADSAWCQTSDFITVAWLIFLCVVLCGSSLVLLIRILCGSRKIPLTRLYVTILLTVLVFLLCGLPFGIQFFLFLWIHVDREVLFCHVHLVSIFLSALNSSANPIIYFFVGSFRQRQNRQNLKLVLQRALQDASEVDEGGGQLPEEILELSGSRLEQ
# MrgX1 antag: blocks BAM8-22 activation of human MrgX1 receptor. B-score at 10 µM. actives 1.3% (n = 310,000). MRGX1-HEK293 calcium flux, Fluo-4, BAM8-22 antagonism; stronger effect = lower value;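 active = calcium-response B-score plate-corrected more than 3 library SD below zero, starting fluorescence within 5 deviations, no agonist response on first addition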;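 note: peak minus trough fluorescence over baseline after final BAM8-22 challenge near maximal dose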
# RGS4 inh: inhibitors of human RGS4 | HEK293 M3R/RGS4 inducible, Fluo-4 calcium flux; stronger effect = higher value; triggered by carbachol at its EC20 | B-score at 10 µM | actives 0.45% (n = 310,000) | AID 463165;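 active = B-score, a plate-corrected calcium signal, over three deviations above library mean, with baseline fluorescence within five deviations of library mean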;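 note: RGS4 expression induced by doxycycline in cells with stable M3 receptor; B-score is computed from the integrated fluorescence ratio over baseline after carbachol; higher B-score means a larger calcium signal and so more RGS4 inhibition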
# Target sequence (P49798 whole entry, looked up): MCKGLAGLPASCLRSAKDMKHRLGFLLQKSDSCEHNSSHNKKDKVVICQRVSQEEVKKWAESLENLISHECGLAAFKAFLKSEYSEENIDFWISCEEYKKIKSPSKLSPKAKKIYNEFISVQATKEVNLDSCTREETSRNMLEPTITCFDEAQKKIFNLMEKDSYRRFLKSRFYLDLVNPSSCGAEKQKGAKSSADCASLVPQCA
# MrgX1 agonist: human MrgX1 receptor agonism, primary screen; Q96LB2; MrgX1-HEK293 cells, Fluo-4 calcium fluorescence, agonist mode; stronger effect = higher value; B-score at 10 µM; actives 0.44% (n = 310,000); AID 588627;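 active = calcium response B-score plate-corrected fluorescence ratio at least 3 library SD, with starting fluorescence B-score inside 5 SD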
#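 Material: MrgX1-expressing HEK293 cells; input: 15,000 cells per well; doses: test compound given as first of three sequential additions; schedule: overnight plating before 1 h dye loading; technique: Fluo-4 NW calcium-flux fluorescence, kinetic read; evaluation: baseline-normalised fluorescence change ratio, B-scored; control set: plate-wise positive and negative controls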
# RGS4 pot: potentiators or activators of RGS4 | HEK293 M3R/inducible RGS4, carbachol calcium flux Fluo4; stronger effect = lower value | B-score at 10 µM | actives 0.92% (n = 310,000) | AID 463111;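 active = B-score of the integrated calcium signal more than 4 SD below the library mean, with starting fluorescence not abnormally high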;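 note: negative B-score means reduced calcium response which marks RGS4 activation or potentiation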
#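 System – HEK293 FlpIn-TREx cells, stable M3R, doxycycline-inducible RGS4 · Reagent – ECmax carbachol challenge · Times – compound preincubation 20 min at room temperature before agonist · Technique – Fluo4 fluorescence kinetic imaging of calcium · Measure – B score of integrated Fluo4 ratio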
# MrgX1 PAM conf: reconfirmed allosteric activator of human MrgX1 receptor; AID 602413; shares compounds with MrgX1 PAM; actives 13% (n = 1,200); MrgX1-HEK293, Fluo-4 calcium fluorescence, FDSS; activation (ratio percentage), % at 10 µM;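 active = ratio at least 3 SD above the weak peptide control, stable starting fluorescence, no direct agonism earlier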;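 note: compound followed by low BAM8-22 agonist challenge near EC20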
# MrgX1 antag conf: reconfirmed antagonist of human MrgX1 receptor signaling. actives 19% (n = 2,300). MrgX1-HEK293, BAM8-22 calcium flux, Fluo-4; stronger effect = lower value. shares compounds with MrgX1 antag. remaining BAM8-22 calcium response % of control (stronger effect = lower value), % at 10 µM;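 active = remaining agonist calcium response no higher than 100% minus 3 SD of agonist-only control wells, with starting fluorescence near control levels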;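 note: agonist BAM8-22 given at a near maximal EC90 to ECmax level; peak minus minimum fluorescence divided by baseline after agonist addition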
# HEK293 Ca flux: activity in parental HEK293 cells lacking MrgX1. fluorescence ratio F(max-min)/F0 at 10 µM. shares compounds with MrgX1 antag. AID 624111. actives 2% (n = 4,000). Fluo-4 calcium fluorescence, FDSS;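 active = duplicate-averaged calcium fluorescence ratio at least three times the standard deviation of buffer wells, a nonspecific response in parental cells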
# HEK293 Ca counter: activity in parental HEK293 cells without MrgX1. shares compounds with MrgX1 antag. parental HEK293 calcium flux, Fluo-4 fluorescence ratio; stronger effect = higher value. fluorescence ratio F(max-min)/F0 at 10 µM. actives 0.4% (n = 4,000);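 active = calcium fluorescence ratio, averaged over duplicates, at least 3 SD of the buffer-well ratio, meaning a nonspecific response in receptor-free cells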;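 note: untransfected parental HEK293 lacking MrgX1 used as counterscreen for MrgX1 allosteric activators; fluorescence change taken during the second addition on a kinetic imager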
# HEK293 Ca cntr2: MrgX1 activator counter-screen hit in parental HEK293 cells; Fluo-4 calcium fluorescence (FDSS); stronger effect = higher value; shares compounds with MrgX1 antag; AID 624115; fluorescence ratio F(max-min)/F0 at 10 µM; actives 8.7% (n = 4,000);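 active = calcium fluorescence ratio at least three times the spread of buffer wells, meaning a non-specific response in parental cells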
# * hit, by the source's call; i = inactive; / = not tested or not shown.
SMILES,MrgX1 PAM,MrgX1 antag,RGS4 inh,MrgX1 agonist,RGS4 pot,MrgX1 PAM conf,HEK293 Ca flux,HEK293 Ca counter,HEK293 Ca cntr2,others
COc1ccc(CC(=O)Nc2ccccc2Oc2ccccc2)cc1,8.3*,i,i,i,i,i,i,i,i,
Cc1ncc(C[n+]2csc(CCOC(=O)C34CC5CC(CC(C5)C3)C4)c2C)c(N)n1,i,i,i,i,i,/,/,/,/,
CCOC(=O)C(NC(=O)Nc1ccc(C(N)=O)cc1)(c1ccccc1)C(F)(F)F (configuration not stated),i,i,i,i,i,/,/,/,/,
C/C(=N\NC(=O)c1ccncc1)c1cccc(NC(=O)c2ccc(Cl)s2)c1,i,i,i,i,i,/,/,/,/,
Cc1ccc(NC(=O)COC(=O)C2C3CC4OC(=O)C2C4C3)cc1 (configuration not stated),26*,i,i,i,i,i,i,i,i,
CCC(C)(C)C1CCc2c(sc(NC(=O)c3ccccc3C(=O)O)c2C#N)C1 (configuration not stated),8.4*,-6.4*,i,i,i,i,i,i,57*,MrgX1 antag conf=i
CSc1cccc(NS(=O)(=O)c2cn(C)cn2)c1,12*,i,i,i,i,i,i,i,i,
COc1ccc(-c2noc(CCC(=O)NC3CCCCC3)n2)cc1,i,i,i,i,i,/,/,/,/,
Cc1ccc(S(=O)(=O)N2[C@@H](c3cccc(Cl)c3)C(C(=O)O)=CC[C@H]2c2ccc(Cl)cc2)cc1,i,i,/,i,/,/,/,/,/,
Nc1nc(CN2CCCCCC2)nc(Nc2ccccc2)n1,i,i,i,i,i,/,/,/,/,
CC1CCCN(c2nc3c(c(=O)n(C)c(=O)n3C)n2Cc2ccccc2)C1 (configuration not stated),7.1*,i,i,i,i,i,i,i,i,
CCCCC(=O)Nc1cccc(NC(=O)c2ccccc2Br)c1,i,i,i,i,i,/,/,/,/,
CN1/C(=C/C2CC(=O)NC2=O)C(C)(C)c2ccccc21 (configuration not stated),7*,i,/,i,/,i,i,i,i,
CC1(C)CC(=O)C(N=Nc2ccc(-c3ccccc3)cc2)=C(O)C1,i,i,i,i,i,/,/,/,/,
O=C(N/N=C/c1ccc(N2CCOCC2)cc1)c1cccs1,i,i,i,i,i,/,/,/,/,
CC1CC(=O)C2=C(C1)Nc1ncnn1C2c1ccccc1 (configuration not stated),i,i,i,i,i,/,/,/,/,
CC(=O)c1sc(N2CCOCC2)nc1-c1ccccc1,12*,i,i,i,i,i,i,i,i,
Cc1ccc(OCCCNCCO)c(Br)c1,7.5*,i,i,i,i,i,i,i,i,
CSCC[C@H](NC(=O)[C@@H]1Cc2ccccc2CN1)C(=O)NC1CCCC1,8.5*,i,i,i,i,i,i,i,i,
Cc1nc(N2CCCCC2C)c2c(C)c(C(=O)Nc3cccc(C(F)(F)F)c3)sc2n1 (configuration not stated),i,i,i,i,i,/,/,/,/,
O=C(Cc1c[nH]c2ccccc12)N/N=C/c1ccccc1O,i,i,i,i,i,/,/,/,/,
CC1(C)CC(CC(=O)O)(c2ccc(F)cc2)CCO1 (configuration not stated),i,-6*,i,i,i,/,i,i,i,MrgX1 antag conf=i
CCOc1cc(S(=O)(=O)NCc2cccnc2)c(C)cc1C,i,-4.9*,i,i,i,/,i,i,i,MrgX1 antag conf=i
CCn1c(SCC(=O)Nc2ccc3c(c2)OCCO3)nnc1-c1ccco1,i,i,i,i,i,/,/,/,/,
Cc1ccnc(SCC(=O)c2ccc([N+](=O)[O-])cc2)n1,i,i,i,i,i,/,/,/,/,
SMILES,MrgX1 PAM,MrgX1 antag,RGS4 inh,MrgX1 agonist,RGS4 pot,MrgX1 PAM conf,HEK293 Ca flux,HEK293 Ca counter,HEK293 Ca cntr2,others
COC(=O)c1cccc(C(=O)N2CCC(CO)(Cc3ccccc3Cl)CC2)c1,9.9*,i,i,i,i,i,i,i,i,
COC(=O)c1ccc([C@H](NC(=O)c2ccco2)[C@]2(C)C[C@H]2C2CCCCC2)cc1,i,i,i,i,i,/,/,/,/,
Cc1cccc(C)c1OCC(=O)Nc1ncn[nH]1,i,i,i,i,i,/,/,/,/,
CCOC(=O)c1c(C)[nH]c(C(=O)N2CCCC(C(=O)c3cccc(OC)c3)C2)c1C (configuration not stated),i,i,i,i,i,/,/,/,/,
Fc1ccc(-c2cc(C(F)(F)F)nc(-n3cncn3)n2)cc1,i,i,i,i,i,/,/,/,/,
CN(C)CCn1c(=S)[nH]c2ncccc2c1=O,13*,i,i,i,i,i,i,i,i,
NNC(=O)c1ccc(O)cc1O,i,i,i,i,i,/,/,/,/,
O=C(COc1ccccc1)OCC(=O)N1CCCc2ccccc21,i,-6.1*,i,i,i,/,i,i,i,MrgX1 antag conf=i
Nc1nc(Cl)cc(Sc2ccc(F)cc2)n1,6.7*,i,i,i,i,i,i,i,i,
CC1CC1C(=O)OCC(=O)Nc1ccccc1Oc1ccccc1 (configuration not stated),12*,i,i,i,i,i,i,i,i,
COc1ccc(OC)c2sc(NC(=O)CCS(=O)(=O)c3ccccc3)nc12,i,i,i,i,i,/,/,/,/,
O=C(Nc1ccccc1C(=O)O)c1cccc(NS(=O)(=O)c2ccc(Br)cc2)c1,11*,i,i,i,i,i,i,i,i,
Cc1nn(CC(=O)NCc2ccccc2)c(C)c1[N+](=O)[O-],i,i,i,i,i,/,/,/,/,
